Positions count from the first letter of the chain named. “Also recorded” adds a separate entry of the source. Where two headings read alike, the source gives them in different places. Values belong to the substance of their own block, whether it stands above or below them. Square brackets hold non-standard residues; d marks the D form. Ends that are not written are not given here. Phe(4-F) = N[C@@H](Cc1ccc(F)cc1)C(=O)O
Legend:
[1] = biological target: T1, xlKu80 vWA(S229A) (Xenopus laevis, UniProt Q6DDS9, C190S/DEL171-188/S229A); experiment: 19F NMR binding study, xlKu80 vWA; conditions: for binding affinity change resulting from S229A mutation: xlKu80 vWA(S229A) compared with unmodified xlKu80 vWA
T1 sequence (Q6DDS9 with tags, fused parts or gaps DEL171-188/C190S/S229A limits assumed): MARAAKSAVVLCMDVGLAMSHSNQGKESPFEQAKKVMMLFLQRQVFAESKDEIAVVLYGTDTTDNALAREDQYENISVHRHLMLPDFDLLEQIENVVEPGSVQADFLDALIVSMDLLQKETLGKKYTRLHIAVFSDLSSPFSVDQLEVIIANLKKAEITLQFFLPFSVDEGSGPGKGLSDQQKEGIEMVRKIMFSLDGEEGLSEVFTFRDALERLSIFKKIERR
Method in brief: (§1)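 Protein (0.2 mM; wild-type-derived or S229A vWA construct, His-tagged, expressed by autoinduction in E. coli BL21(DE3), Ni-NTA and gel filtration purified) titrated with XLF KBMX peptide carrying 4-fluoro-L-Phe at the penultimate position. Peptide stock held protease inhibitor cocktail. ¹⁹F spectra at 564.279 MHz, 25 °C. Internal standard 0.2 mM 4-fluorobenzamide (−34.9 ppm vs external TFA).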

[2] = biological target: fluorescein-labeled human APLF KBM peptide (human); experiment: fluorescence polarisation
[3] = biological target: fluorescein-labeled human APLF KBM peptide (human); experiment: fluorescence polarisation; remark: listed apart in the source
[4] = biological target: T2, xlKu80 vWA (Xenopus laevis, UniProt Q6DDS9, C190S/DEL171-188); experiment: 19F NMR binding study, xlKu80 vWA; conditions: 0.2 mM xlKu80 vWA; peptide 0.2, 0.4 and 1.0 mM; 25 °C; 150 mM NaCl, 25 mM HEPES
T2 sequence (Q6DDS9 with tags, fused parts or gaps DEL171-188/C190S limits assumed): T1 sequence (Q6DDS9 with tags, fused parts or gaps DEL171-188/C190S/S229A limits assumed) with A211S
Method in brief: as §1

[5] = biological target: T1, xlKu80 vWA(S229A); experiment: X-ray crystallography of xlKu80 vWA; format: binding; conditions: crystal of xlKu80 vWA(S229A)-KBMX^XLF, PDB: 6TYX, 1.90 Å

19F NMR linewidth in the presence of vWA(S229A) ([1]; 0.2 mM xlKu80 vWA(S229A), 1:1 ratio, 25 °C, 150 mM NaCl, 25 mM HEPES, 1 mM TCEP, 1 mM EDTA, 10 % D2O): 109 Hz
exchange between 19F resonances of bound and free peptide ([1]; 19F NMR, 0.2 mM xlKu80 vWA(S229A) plus 0.2, 0.3, 0.4 mM peptide, 25 °C): slow exchange
Substance: KPKKKAKGLF*M [fluorinated XLF KBMX peptide]

Kd [2]: 0.162 nM
Kd [3]: 162 nM
Substance: human Ku80 von Willebrand domain (hsKu80 vWA), 1–240 aa, F47Q/F88Q/L234Q/F237Y (from UniProt P13010 1-240) (domain or fragment)

Kd [2]: 0.131 nM
Kd [3]: 131 nM
Substance: isolated Xenopus laevis Ku80 von Willebrand A-like domain (xlKu80 vWA) (domain or fragment)

19F NMR binding to xlKu80 vWA [4]: negligible
binding affinity change resulting from S229A mutation ([1]; 19F NMR, listed as KBMX^XLF motif peptide): capable of binding
Substance: KBMX^XLF peptide: KBMX peptide from XLF (KPKKKAKGL[Phe(4-F)]M; not fully specified; printed as KPKKKAKGLF*M)
binding affinity change resulting from S229A mutation ([1]; 19F NMR): increases dramatically; also recorded: dramatically increased affinity
binding confirmed by X-ray crystallography [5]: further confirmed by X-ray crystallography

From paper PMC7495496 (DNA repair, 2019)
